Entries after “also recorded” stand apart in the source; their conditions may differ. Ends that are not written are not given here.
B1: GST-talin head: human talin 2 head (aa 1–438) expressed as GST fusion protein (protein)
chain: MVALSLKICVRHCNVVKTMQFEPSTAVYDACRVIRERVPEAQTGQASDYGLFLSDEDPRKGIWLEAGRTLDYYMLRNGDILEYKKKQRPQKIRMLDGSVKTVMVDDSKTVGELLVTICSRIGITNYEEYSLIQETIEEKKEEGTGTLKKDRTLLRDERKMEKLKAKLHTDDDLNWLDHSRTFREQGVDENETLLLRRKFFYSDQNVDSRDPVQLNLLYVQARDDILNGSHPVSFEKACEFGGFQAQIQFGPHVEHKHKPGFLDLKEFLPKEYIKQRGAEKRIFQEHKNCGEMSEIEAKVKYVKLARSLRTYGVSFFLVKEKMKGKNKLVPRLLGITKDSVMRVDEKTKEVLQEWPLTTVKRWAASPKSFTLDFGEYQESYYSVQTTEGEQISQLIAGYIDIILKKKQSKDRFGLEGDEESTMLEESVSPKKSTILQQQ
modifications: left off: GST, end not stated, kept

Assays:
[1] = test system: talin; assay: GST-PIPKIγ tail pull-down, rat brain extract; type: binding; conditions: rat brain protein extracts; Western blot and Coomassie blue, Fig. 1 A, B
Outline: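 Bait: human PIPKIγ tail (aa 635–662) expressed as a GST fusion and purified, with GST alone as control. Used for affinity pull-down from lamprey spinal cord or rat brain extracts. Bound proteins were run on protein gels, then Coomassie blue stained or Western blotted with anti-talin antibody TD77.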

[2] = test system: lamprey reticulospinal synapses; assay: EM of stimulated synapses in microinjected axons; type: cell-based, lamprey (Ichthyomyzon unicuspis); conditions: GST-talin head-injected axons, estimated 0.5–2.5 μM; Fig. 5
[3] = molecular target: PIPKIγ (90-kD protein doublet); assay: GST-talin head pull-down, lamprey extract; type: binding; conditions: Western blot with anti-PIPKIγ antibody, Fig. 1 E
Outline: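 Bait: human talin 2 head (aa 1–438) expressed as a GST fusion and purified, with GST alone as control. Used for affinity purification from lamprey extract alongside a load lane. Eluates were Western blotted with an in-house anti-PIPKIγ antibody to detect the 90-kD doublet.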

Row | Molecule | affinity purification of talin (in words) [1] | clathrin-mediated endocytosis at stimulated synapses (in words) [2] | affinity purification of PIPKIγ 90-kD doublet (in words) [3]
1 | GST-PIPKIγ tail: GST fusion protein of human PIPKIγ tail (aa 635–662), the 28-aa COOH-terminal tail ({GST}-ATDIYFPTDERSWVYSPLHYSAQAPPAS) | purification of the upper talin band; also recorded: Talin was the only major band retained |  | 
2 | B1 |  | a perturbation of clathrin-mediated endocytosis at synapses similar to that observed with PIPK pep | specifically affinity purified
